ChEMBL document CHEMBL1909630, “Azaxanthene based selective glucocorticoid receptor modulators: design, synthesis, and pharmacological evaluation of (S)-4-(5-(1-((1,3,4-thiadiazol-2-yl)amino)-2-methyl-1-oxopropan-2-yl)-5H-chromeno[2,3-b]pyridin-2-yl)-2-fluoro-N,N-dimethylbenzamide (BMS-776532) and its methylene homologue …” (J Med Chem, 2011)

How the values were obtained:
Androgen receptor = target: T1, Androgen receptor (Homo sapiens, UniProt P10275); test: Displacement of fluorescently labeled ligand from androgen receptor by fluorescence polarization assay
T1 sequence (P10275 whole entry): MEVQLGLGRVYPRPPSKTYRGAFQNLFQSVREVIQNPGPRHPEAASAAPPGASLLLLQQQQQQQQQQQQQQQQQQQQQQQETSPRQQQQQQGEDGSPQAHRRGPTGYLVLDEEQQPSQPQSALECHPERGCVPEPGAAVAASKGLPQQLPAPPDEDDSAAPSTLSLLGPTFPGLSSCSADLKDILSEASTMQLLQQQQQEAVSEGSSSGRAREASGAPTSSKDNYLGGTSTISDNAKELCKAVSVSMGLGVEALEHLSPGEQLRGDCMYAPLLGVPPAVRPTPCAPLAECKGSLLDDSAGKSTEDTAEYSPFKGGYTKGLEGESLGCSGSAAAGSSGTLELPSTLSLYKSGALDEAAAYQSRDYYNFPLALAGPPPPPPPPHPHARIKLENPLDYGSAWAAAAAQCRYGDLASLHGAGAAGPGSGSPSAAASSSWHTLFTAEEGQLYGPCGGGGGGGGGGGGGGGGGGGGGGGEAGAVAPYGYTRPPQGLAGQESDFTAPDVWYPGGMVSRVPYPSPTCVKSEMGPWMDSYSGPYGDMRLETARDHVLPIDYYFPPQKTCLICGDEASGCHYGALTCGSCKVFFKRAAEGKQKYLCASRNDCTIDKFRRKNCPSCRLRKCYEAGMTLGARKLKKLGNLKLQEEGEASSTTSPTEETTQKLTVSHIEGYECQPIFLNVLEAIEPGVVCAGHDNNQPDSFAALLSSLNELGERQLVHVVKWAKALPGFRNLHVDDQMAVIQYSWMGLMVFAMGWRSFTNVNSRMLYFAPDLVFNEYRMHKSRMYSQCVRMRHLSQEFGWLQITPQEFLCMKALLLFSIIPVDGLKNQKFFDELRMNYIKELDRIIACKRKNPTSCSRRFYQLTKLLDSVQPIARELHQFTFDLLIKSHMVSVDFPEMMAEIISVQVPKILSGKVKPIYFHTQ
In short: (§1)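 Binding was measured by fluorescence polarization competition between compound and a fluorescent ligand for full-length receptor or ligand-binding domain. Values are means of at least two experiments.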

Estrogen receptor = target: T2, Estrogen receptor (Homo sapiens, UniProt P03372); test: Displacement of fluorescently labeled ligand from ERalpha receptor by fluorescence polarization assay; in short: as §1
T2 sequence (P03372 whole entry): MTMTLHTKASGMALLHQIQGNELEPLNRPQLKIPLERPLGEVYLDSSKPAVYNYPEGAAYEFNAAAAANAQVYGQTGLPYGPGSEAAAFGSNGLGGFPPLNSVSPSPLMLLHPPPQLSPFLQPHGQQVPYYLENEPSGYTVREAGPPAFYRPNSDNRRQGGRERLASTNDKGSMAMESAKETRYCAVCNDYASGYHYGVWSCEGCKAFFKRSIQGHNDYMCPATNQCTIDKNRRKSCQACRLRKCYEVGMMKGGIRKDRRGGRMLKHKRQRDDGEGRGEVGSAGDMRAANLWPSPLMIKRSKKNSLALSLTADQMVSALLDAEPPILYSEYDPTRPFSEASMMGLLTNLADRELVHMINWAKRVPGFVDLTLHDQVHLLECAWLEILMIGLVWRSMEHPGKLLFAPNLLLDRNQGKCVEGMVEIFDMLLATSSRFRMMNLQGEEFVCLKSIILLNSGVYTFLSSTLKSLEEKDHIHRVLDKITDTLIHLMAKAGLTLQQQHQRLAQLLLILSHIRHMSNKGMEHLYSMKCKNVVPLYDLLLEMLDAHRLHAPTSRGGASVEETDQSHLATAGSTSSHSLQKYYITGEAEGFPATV

SAOS-2 = test: Induction of alkaline phosphatase expression in human Saos2 cells after 3 days by spectrophotometry; assay type: cell-based; conditions: SAOS-2, 72 h
Blood [1] = test: Antiinflammatory activity in human whole blood assessed as inhibition of LPS-induced TNFalpha production after overnight incubation by ELISA; assay type: functional, tissue-based
In short: (§2)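 Whole blood from two donors per experiment was collected into ACD-A. Compounds were added and the blood was incubated about 20 h at 37 °C under 5% CO2. Blood was then stimulated for 5 h with LPS (final 100 ng/mL, for TNFα) or IL-1β (final 10 ng/mL, for IL-8). Plasma TNFα or IL-8 was measured by ELISA. Efficacy was expressed as % of dexamethasone, and values are means of at least two experiments.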

Blood [2] = test: Antiinflammatory activity in human whole blood assessed as inhibition of IL-1beta-induced IL-8 production after overnight incubation by ELISA relative to Dexamethasone; assay type: functional; in short: as §2
[3] = Cmax in Sprague-Dawley rat at 10 mg/kg, po; assay type: ADME, organism-based; parameters: dose 10 mg/kg, route oral; conditions: in vivo
In short: (§3)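 Male Sprague-Dawley rats received a single intravenous (1 mg/kg) or oral (10 or 50 mg/kg) dose. Plasma pharmacokinetic parameters were derived from these profiles.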

[4] = AUC in Sprague-Dawley rat at 50 mg/kg, po; assay type: ADME, organism-based; parameters: dose 50 mg/kg, route oral; conditions: plasma; in short: as §3
[5] = Membrane permeability by PAMPA; assay type: ADME
Rattus norvegicus = test: Antiinflammatory activity in Sprague-Dawley rat assessed as carrageenan-induced paw edema at 30 mg/kg, po administered as a single dose 2 hrs before carrageenan challenge measured 4 hrs post carrageenan challenge by plethysmometry relative to control

Row | Compound | Ki (Androgen receptor) | Ki (Estrogen receptor) | Emax (SAOS-2) | EC50 (Blood [1]) | Imax (Blood [2]) | Cmax [3] | AUC [4] | permeability [5] | level, % of control at 30 mg/kg (Rattus norvegicus)
1 | CN(C)C(=O)c1ccc(-c2ccc3c(n2)Oc2ccccc2[C@H]3C(C)(C)C(=O)Nc2nncs2)cc1F | > 5000 nM | > 75000 nM | 13% | 830 nM | 70% | 285 ng/mL | 20200 ng·h/mL | permeable | 42%
2 | CCN(C)C(=O)c1ccc(-c2ccc3c(n2)Oc2ccccc2[C@@H]3C(C)(C)C(=O)Nc2nncs2)cc1F | > 5000 nM | > 75000 nM | 24% | 379 nM | 88% | 351 ng/mL | 28100 ng·h/mL | permeable | 54%
